Results published in ChEMBL document CHEMBL4011646, “Discovery of a Small-Molecule Inhibitor of Interleukin 15: Pharmacophore-Based Virtual Screening and Hit Optimization” (J Med Chem, 2017).

Legend:
[1] = Inhibition of recombinant human IL2R/IL2-induced mouse 32D-beta cell proliferation preincubated for 30 mins with protein followed by cell addition measured after 2.5 days by Alamar blue reduction assay
How it was run: (§1)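 32Dβ cells (IL-2Rβ/γ) were starved 4 h without cytokine, then 1 × 10^4 cells were cultured 2.5 days with 100 pM RLI or 1.5 nM IL-2. The cytokine was preincubated 30 min with fixed or increasing compound concentrations or vehicle (culture medium, DMSO 0.1% final). Alamar blue was added for 6 h at 37 °C, with fluorescence read at ex 560/em 590 nm. Tested in triplicate; IC50 is the mean of ≥2 independent assays.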

IL15-IL15 receptor [2] = target: IL15-IL15 receptor (Homo sapiens, UniProt P40933); assay: Inhibition of IL15R/IL15 interaction in human NK92 cells assessed as reduction of IL15-induced STAT5 phosphorylation preincubated for 30 mins with IL15 followed by cell addition measured after 1 hr by AlphaScreen assay; type: cell-based
How it was run: (§2)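 NK-92 cells were washed and serum-starved overnight, then 2 × 10^5 cells were stimulated at 37 °C for 1 h with IL-15 (50 pM fixed) or IL-2. The cytokine had been preincubated 30 min with increasing compound concentrations or vehicle (PBS, BSA 0.1%, DMSO 0.6% final). Cells were lysed and p-Stat5 read by AlphaScreen SureFire. Duplicates, ≥3 independent experiments. Result is % reduction of the cytokine p-Stat5 response.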

[3] = Inhibition of IL2R/IL2 interaction in human NK92 cells assessed as reduction IL2-induced STAT5 phosphorylation preincubated for 30 mins with IL2 followed by cell addition measured after 1 hr by AlphaScreen assay; type: cell-based; how it was run: as §2
Interleukin-15 = Interleukin-15 (Homo sapiens, UniProt P40933); assay: Binding affinity to recombinant human IL-15 by SPR assay
How it was run: (§3)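 SPR on a BIAcore 3000 at 25 °C. Recombinant IL-15, RLI or IL-2 was amine-coupled to CM5 chips, and compounds were flowed over at 100 μM or at increasing concentrations (3.125–100 μM) in PBS or 1% or 5% DMSO. Binding was read as the change in RU, and Kd was derived from direct interaction.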

Interleukin-2 = Interleukin-2 (Homo sapiens, UniProt P60568); assay: Binding affinity to recombinant human IL-2 by SPR assay; how it was run: as §3
IL15-IL15 receptor [4] = target: IL15-IL15 receptor (Homo sapiens, UniProt P40933+Q13261); assay: Inhibition of human IL-15Ralpha-sushi domain/human IL-15-induced mouse 32D-beta cell proliferation preincubated for 30 mins with protein followed by cell addition measured after 2.5 days by Alamar blue reduction assay; how it was run: as §1
Sequence of IL15-IL15 receptor (Homo sapiens, UniProt P40933+Q13261) (P40933 whole entry, the tested form may be a part): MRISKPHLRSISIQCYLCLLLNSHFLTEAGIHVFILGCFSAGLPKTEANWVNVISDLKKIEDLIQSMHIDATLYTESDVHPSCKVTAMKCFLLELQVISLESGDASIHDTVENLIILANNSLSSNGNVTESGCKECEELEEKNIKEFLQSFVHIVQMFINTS
Sequence of IL15-IL15 receptor (Homo sapiens, UniProt P40933+Q13261) (Q13261 whole entry, the tested form may be a part): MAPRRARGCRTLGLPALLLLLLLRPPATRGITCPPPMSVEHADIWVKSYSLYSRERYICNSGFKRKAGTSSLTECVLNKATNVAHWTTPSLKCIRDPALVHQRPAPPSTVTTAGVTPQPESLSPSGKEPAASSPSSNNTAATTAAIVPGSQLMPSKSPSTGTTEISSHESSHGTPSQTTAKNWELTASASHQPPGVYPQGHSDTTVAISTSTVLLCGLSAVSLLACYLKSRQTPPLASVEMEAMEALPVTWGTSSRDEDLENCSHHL

Sequence of Interleukin-2 (P60568 whole entry, the tested form may be a part): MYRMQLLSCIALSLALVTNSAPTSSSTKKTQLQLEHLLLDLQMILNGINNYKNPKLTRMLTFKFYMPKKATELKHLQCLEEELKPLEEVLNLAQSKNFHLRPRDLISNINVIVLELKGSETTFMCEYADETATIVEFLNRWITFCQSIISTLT
Sequence of Interleukin-15 (P40933 whole entry): as the sequence (P40933 whole entry, the tested form may be a part) above
Sequence of IL15-IL15 receptor (Homo sapiens, UniProt P40933) (P40933 whole entry): as the sequence (P40933 whole entry, the tested form may be a part) above
Sequence of IL15-IL15 receptor (Homo sapiens, UniProt P40933) (Q13261 whole entry, further chain): as the sequence (Q13261 whole entry, the tested form may be a part) above

Row | IC50 (IL15-IL15 receptor [2]) [nM] | IC50 [3] [nM] | SMILES | IC50 ([1]; Homo sapiens, read-out: IC50) [µM] | other results
1 | 205 | 162 | COc1ccc(NC(=O)CCCCCCCSc2nnc(Cc3nn(C)c(=O)c4ccccc34)n2C)c(OC)c1 | 0.9 | Kd (Interleukin-15): 19.6 µM; Kd (Interleukin-2): 27.6 µM
2 | 124 | 59 | Cn1c(Cc2nn(C)c(=O)c3ccccc23)nnc1SCCCCCCCCCCC(=O)NC12CC3CC(CC(C3)C1)C2 | 4.9 | Kd (Interleukin-15): 16 µM
3 | 142 | 159 | Cn1c(Cc2nn(C)c(=O)c3ccccc23)nnc1SCCCCCCCCCCC(=O)Nc1ccc(Cl)cc1Cl | 4.4 | 
4 | 9110 | 14100 | Cn1c(Cc2nn(C)c(=O)c3ccccc23)nnc1SCC(=O)Nc1ccc(Cl)cc1Cl | 11.6 | Kd (Interleukin-15): 48.4 µM; Kd (Interleukin-2): 10.5 µM
5 | 40 | 53 | CCCOc1ccc(NC(=O)CCCCCCCSc2nnc(Cc3nn(C)c(=O)c4ccccc34)n2C)cc1 | 0.9 | Kd (Interleukin-15): 19 µM
6 | 57 | 43 | CCOC(=O)c1cccc(NC(=O)CCCCCCCSc2nnc(Cc3nn(C)c(=O)c4ccccc34)n2C)c1 | 0.6 | Kd (Interleukin-15): 21.8 µM; Kd (Interleukin-2): 23.1 µM
7 | 100 | 73 | Cn1c(Cc2nn(C)c(=O)c3ccccc23)nnc1SCCCCCCCC(=O)Nc1ccc(N=[N+]=[N-])cc1 | 1.1 | Kd (Interleukin-15): 42.4 µM
8 | 201 | 204 | COc1ccc(NC(=O)CCCCCCCSc2nnc(Cc3nn(C)c(=O)c4ccccc34)n2C)cc1 | 3.2 | Kd (Interleukin-15): 26 µM
9 | 76 | 69 | Cc1ccc(NC(=O)CCCCCCCSc2nnc(Cc3nn(C)c(=O)c4ccccc34)n2C)c(Cl)c1 | 1.7 | Kd (Interleukin-15): 24.1 µM
10 | 92 | 83 | Cn1c(Cc2nn(C)c(=O)c3ccccc23)nnc1SCCCCCCCC(=O)Nc1ccc(Br)cc1Br | 1.3 | Kd (Interleukin-15): 11.6 µM; Kd (Interleukin-2): 10 µM
11 | 153 | 160 | Cn1c(Cc2nn(C)c(=O)c3ccccc23)nnc1SCCCCCCCC(=O)Nc1ccc(Cl)cc1Cl | 1.1 | Kd (Interleukin-15): 19.1 µM; Kd (Interleukin-2): 8 µM
12 | > 30000 | > 30000 | Cn1c(Cc2nn(C)c(=O)c3ccccc23)nnc1SCC(=O)NC12CC3CC(CC(C3)C1)C2 |  | IC50 (IL15-IL15 receptor [4]): Not Active; IC50 [1]: Not Active
13 | 360 | 226 | COc1ccc(NC(=O)CCCCCCCSc2nnc(Cc3nn(C)c(=O)c4ccccc34)n2C)c(O)c1 | 1 | Kd (Interleukin-15): 21.2 µM; Kd (Interleukin-2): 12.5 µM
14 | 210 | 152 | Cn1c(Cc2nn(C)c(=O)c3ccccc23)nnc1SCCCCCCCC(=O)NC12CC3CC(CC(C3)C1)C2 | 1.8 | Kd (Interleukin-15): 78 µM
15 | 55 | 58 | CC(C)COc1ccc(NC(=O)CCCCCCCSc2nnc(Cc3nn(C)c(=O)c4ccccc34)n2C)cc1 | 3 | Kd (Interleukin-15): 25 µM
16 | 110 | 76 | Cn1c(Cc2nn(C)c(=O)c3ccccc23)nnc1SCCCCCCCC(=O)Nc1ccc(F)cc1F | 1 | 
17 | 93 | 89 | CC(C)Oc1ccc(NC(=O)CCCCCCCSc2nnc(Cc3nn(C)c(=O)c4ccccc34)n2C)cc1 | 0.6 | Kd (Interleukin-15): 20.9 µM

Second part, the molecule before the results:

Row | SMILES | IC50 (IL15-IL15 receptor [2]) [nM] | IC50 [3] [nM] | IC50 ([1]; Homo sapiens, read-out: IC50) [µM] | other results
18 | Cn1c(Cc2nn(C)c(=O)c3ccccc23)nnc1SCCCCCCCCCC(=O)Nc1ccc(Cl)cc1Cl |  |  | 1.6 | 
19 | Cn1c(Cc2nn(C)c(=O)c3ccccc23)nnc1SCCCCCCCC(=O)Nc1ccc(I)cc1 |  |  | 0.8 | 
20 | Cn1c(Cc2nn(C)c(=O)c3ccccc23)nnc1SCCCCCCCCCCC(=O)Nc1cccc2ccccc12 |  |  | 8.5 | 
21 | Cn1nc(Cc2nnc(SCCCCCCCC(=O)Nc3ccc(Cl)cc3Cl)o2)c2ccccc2c1=O |  |  | 0.8 | 
22 | CN(C(=O)CSc1nnc(Cc2nn(C)c(=O)c3ccccc23)n1C)c1ccc(Cl)cc1Cl |  |  |  | IC50 [1]: Not Active
23 | CN(C(=O)CCCCCCCSc1nnc(Cc2nn(C)c(=O)c3ccccc23)n1C)c1ccc(Cl)cc1Cl |  |  | 8.4 | 
24 | COc1ccc(NC(=O)CSc2nnc(Cc3nn(C)c(=O)c4ccccc34)n2C)cc1 |  |  |  | IC50 (IL15-IL15 receptor [4]): Not Active; IC50 [1]: Not Active
25 | Cn1c(Cc2nn(C)c(=O)c3ccccc23)nnc1SCCCC(=O)Nc1ccc(Cl)cc1Cl |  |  | 11.2 | 
26 | Cn1c(Cc2nn(C)c(=O)c3ccccc23)nnc1SCCCCCCCC(=O)Nc1ccc(Cl)cc1 |  |  | 0.8 | 
27 | Cn1c(Cc2nn(C)c(=O)c3ccccc23)nnc1SCC(=O)Nc1ccc(I)cc1 |  |  |  | IC50 (IL15-IL15 receptor [4]): Not Active; IC50 [1]: Not Active
28 | Cn1c(Cc2nn(C)c(=O)c3ccccc23)nnc1SCCCCCCCCCCCCCCCC(=O)Nc1ccc(Cl)cc1Cl |  |  | 4.6 | 
29 | Cn1c(Cc2nn(C)c(=O)c3ccccc23)nnc1SCc1cn(C23CC4CC(CC(C4)C2)C3)nn1 |  |  | 30 | 
30 | Cn1c(Cc2nn(C)c(=O)c3ccccc23)nnc1SCC(=O)Nc1ccc(O)cc1 |  |  |  | IC50 (IL15-IL15 receptor [4]): Not Active; IC50 [1]: Not Active
31 | Cn1c(Cc2nn(C)c(=O)c3ccccc23)nnc1SCCCCCC(=O)Nc1ccc(Cl)cc1Cl |  |  | 9.8 | 
32 | Cn1c(Cc2nn(C)c(=O)c3ccccc23)nnc1SCCCCCCCC(=O)Nc1ccc(O)cc1O |  |  | 21 | 
33 | Cn1c(Cc2nn(C)c(=O)c3ccccc23)nnc1SCC(=O)Nc1ccc(F)cc1F |  |  |  | IC50 (IL15-IL15 receptor [4]): Not Active
34 | Cn1c(Cc2nn(C)c(=O)c3ccccc23)nnc1SCC(=O)Nc1ccccc1C(=O)O |  |  |  | IC50 (IL15-IL15 receptor [4]): Not Active; IC50 [1]: Not Active
35 | CCOC(=O)c1cccc(NC(=O)CSc2nnc(Cc3nn(C)c(=O)c4ccccc34)n2C)c1 |  |  |  | IC50 (IL15-IL15 receptor [4]): Not Active; IC50 [1]: Not Active
36 | Cn1c(Cc2nn(C)c(=O)c3ccccc23)nnc1SCCCCCCCC(=O)Nc1ccccc1O |  |  | 23 | 
37 | CC(C)COc1ccc(NC(=O)CSc2nnc(Cc3nn(C)c(=O)c4ccccc34)n2C)cc1 |  |  | 30 | 
38 | CCCCCCCCCCSc1nnc(Cc2nn(C)c(=O)c3ccccc23)n1C |  |  | 10 | 
39 | CCOC(=O)c1ccccc1NC(=O)CSc1nnc(Cc2nn(C)c(=O)c3ccccc23)n1C |  |  | 30 | 
40 | Cn1c(Cc2nn(C)c(=O)c3ccccc23)nnc1SCCCCCCCC(=O)Nc1cccc2ccccc12 |  |  | 1.9 | 
41 | Cn1c(Cc2nn(C)c(=O)c3ccccc23)nnc1SCC(=O)Nc1cccc(C(=O)O)c1 |  |  |  | IC50 (IL15-IL15 receptor [4]): Not Active; IC50 [1]: Not Active
42 | Cn1nc(Cc2nnc(SCCCCCCCCCCC(=O)Nc3ccc(Cl)cc3Cl)o2)c2ccccc2c1=O |  |  | 7.5 | 
43 | Cn1c(Cc2nn(C)c(=O)c3ccccc23)nnc1SCCCCCCCC(=O)Nc1ccc(O)cc1 |  |  | > 30 | 
44 | Cn1c(Cc2nn(C)c(=O)c3ccccc23)nnc1SCc1cn(CCCCC(=O)Nc2ccc(Cl)cc2Cl)nn1 |  |  | > 30 | 
45 | Cn1c(Cc2nn(C)c(=O)c3ccccc23)nnc1S(=O)(=O)CCCCCCCC(=O)Nc1ccc(Br)cc1Br |  |  | 1.6 | 
46 | CC(C)Oc1ccc(NC(=O)CSc2nnc(Cc3nn(C)c(=O)c4ccccc34)n2C)cc1 |  |  | > 30 | 
47 | CCCOc1ccc(NC(=O)CSc2nnc(Cc3nn(C)c(=O)c4ccccc34)n2C)cc1 |  |  | > 30 | 
